Compound activity from PubChem BioAssay.
Rows were chosen to be rich in hits. Some 1.4% of all compounds tested hit in one or more screens of this group.
Rce1 inhib: inhibitors of yeast Ras-converting enzyme; yeast membranes, quenched prenylated peptide cleavage fluorescence; calls only; hit rate 0.27% among 290,000; AID 2563;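 active = fall in fluorescence gain of 50% or more versus controls, with final raw signal at or below 3038400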;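 note: plate controls were neutral control wells for no effect and wells lacking membranes for full effect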
CTSL1 counter: blocks F. hepatica cathepsin L1 in PFM18AAP counter-screen; recombinant F. hepatica cathepsin L1, Z-Leu-Arg-MCA fluorescence; AID 1906; inhibition, % at 5.96 µM; hit rate 0.49% among 300,000;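 active = inhibition above the mean of all tested compounds plus 3 SD, set per screening campaign, cut at about 17% in these data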;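 note: 0% = plate median of test compound wells and 100% = 1 µM Z-Phe-Ala-diazomethylketone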
FXIIa inh: blocks human coagulation factor XIIa protease activity; purified FXIIa, Boc-QGR-AMC fluorogenic substrate, 2 h; inhibition, % at 5 µM; hit rate 0.3% among 220,000; AID 800; in the data active = inhibition above about 40%;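 note: 0% = enzyme with no compound and 100% = blank without enzyme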
thrombin 1536: blocks human thrombin protease activity; alpha-thrombin, Boc-VPR-AMC fluorogenic substrate cleavage; hit rate 0.26% among 220,000; inhibition, % at 5 µM;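 active = inhibition at or above 40%; inactive = inhibition below 40%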;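 note: 0% = enzyme with no compound and 100% = wells without enzyme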
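System: human alpha-thrombin protein; Compound dosing: one concentration per compound, 5 µM, with 0.2% DMSO; Timing: reaction at room temperature; Technique: AMC fluorescence, 355/460 nm; Controls: enzyme without compound as high, wells lacking enzyme as low.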
FXIa inh 1536: inhibitors of human coagulation factor XIa; purified FXIa, Boc-Glu-Ala-Arg-AMC fluorogenic substrate; inhibition, % at 5 µM; hit rate 0.14% among 220,000; P03951;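 active = inhibition of at least 40%; inactive = inhibition below 40%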;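 note: fluorescence of freed AMC excited at 355 nm; 0% = enzyme without compound and 100% = no enzyme blank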
Target sequence (P03951 19-387 limits assumed): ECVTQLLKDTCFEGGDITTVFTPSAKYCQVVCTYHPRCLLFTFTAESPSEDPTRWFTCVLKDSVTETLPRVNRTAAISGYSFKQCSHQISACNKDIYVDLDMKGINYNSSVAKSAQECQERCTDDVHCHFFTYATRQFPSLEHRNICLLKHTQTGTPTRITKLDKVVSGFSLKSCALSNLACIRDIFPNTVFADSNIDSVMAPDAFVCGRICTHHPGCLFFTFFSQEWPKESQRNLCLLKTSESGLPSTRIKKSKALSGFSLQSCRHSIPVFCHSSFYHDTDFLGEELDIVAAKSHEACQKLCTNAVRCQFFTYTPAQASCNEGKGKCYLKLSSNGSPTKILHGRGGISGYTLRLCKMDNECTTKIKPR
Target sequence (P03951 388-625 limits assumed): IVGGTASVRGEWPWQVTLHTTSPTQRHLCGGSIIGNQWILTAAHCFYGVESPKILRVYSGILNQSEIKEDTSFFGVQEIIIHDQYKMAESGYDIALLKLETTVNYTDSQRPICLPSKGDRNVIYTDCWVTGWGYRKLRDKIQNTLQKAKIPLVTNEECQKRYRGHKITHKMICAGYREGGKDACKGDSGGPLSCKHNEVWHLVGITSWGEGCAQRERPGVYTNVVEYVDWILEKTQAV
hK5 inh: blocks human kallikrein 5 protease activity | recombinant hK5, fluorogenic AMC substrate cleavage | inhibition, % at 5 µM | hit rate 0.59% among 210,000 | AID 873;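 active = inhibition of 40% or more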;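 note: 0% = enzyme controls without compound and 100% = no-enzyme blanks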
* = called active by the depositor; i = inactive; · = no result shown; + = active, no number.

SMILES | Rce1 inhib | CTSL1 counter | FXIIa inh | thrombin 1536 | FXIa inh 1536 | hK5 inh
CC(C)(C)NC(=O)CN(C(=O)CCC(=O)Nc1nccs1)c1cccc(C(F)(F)F)c1 | i | 1 | · | · | · | ·
Cc1ccc(N2CC(=O)Nc3c(sc4nc(C)cc(C)c34)C2=O)cc1 | i | 29* | 7 | 0 | -4 | -4
CCOC(=O)c1sc(N)c(C#N)c1CSc1nc2ccc(C)cc2[nH]1 | i | -1 | 11 | 5 | 0 | 40*
N#Cc1ccc(NC(=O)COC(=O)CNC(=O)C2CCCCC2)cc1 | i | 31* | -12 | -25 | -12 | 3
CCCCNC(=O)C(CC)Sc1nc2sc(C(=O)OC)c(C)c2c(=O)n1N (stereo unspecified) | + | 0 | 9 | -4 | -4 | 4
CCOc1ccc(/C=C2/Sc3ccc(C(=O)N4CCOCC4)cc3N(C)C2=O)cc1OC | i | 5 | · | · | · | ·
NC(=S)N=Nc1c(O)n(Cc2ccc(Br)cc2)c2ccccc12 | i | 3 | 4 | 8 | 2 | 2
O=C(NCSc1ccncn1)c1ccccc1 | i | 11 | 12 | 6 | 6 | 1
Cc1ccc([N+](=O)[O-])cc1Nc1nc(N2CCCC2)nc(N2CCCC2)n1 | i | -9 | · | · | · | ·
Cc1ccc(S(=O)(=O)NC(=O)N2CCC(C)CC2)cc1 | · | · | 22 | 50* | 4 | 39
COC(=O)c1cc2occc2n1CC(=O)Nc1cc(OC)cc(OC)c1 | i | -5 | 27 | 18 | 2 | 62*
COc1ccc(C(C(=O)NC2CCCCC2)N(C(=O)CCl)c2ccc(C)cc2)cc1 (stereo unspecified) | i | 12 | 10 | 1 | 8 | -7
CCc1nnc(NS(=O)(=O)c2ccc(NC(=O)c3ccccc3)cc2)s1 | i | -1 | 6 | -2 | 0 | 0
CS(=O)(=O)c1ccc(NC(=O)c2cccc(S(=O)(=O)N3CCN(Cc4ccccc4)CC3)c2)cc1 | · | 0 | · | · | · | ·
O=C(NCCc1c[nH]c2ccccc12)C1CCC(=O)N(CCc2cccc(F)c2)C1 (stereo unspecified) | i | 4 | · | · | · | ·
C/C(CC(=O)NCc1ccco1)=N\NC(=O)c1ccc([N+](=O)[O-])cc1Cl | + | 0 | · | · | · | ·
CCCC/C(O)=N\S(=O)(=O)c1ccc(N=NN(C)C)cc1 | i | -1 | 34 | 32 | 10 | 70*
CC(=O)NS(=O)(=O)c1ccc(NC(=S)NC(=O)c2ccco2)cc1 | i | 0 | 43* | 1 | 18 | 4
O=C(Cn1c(-c2cscn2)nc2ccccc21)Nc1ccccc1F | i | -5 | 22 | 32 | 8 | 42*
O=C(NCCN1CCOCC1)c1ccc2c(c1)N(Cc1ccccc1F)C(=O)CS2 | i | 27* | 2 | -2 | -4 | 2
Cc1ccc(S(=O)(=O)Cc2cn3cccnc3n2)cc1 | + | · | 6 | -5 | -5 | -16
O=C1OC(Nc2ncccn2)c2ccccc21 (stereo unspecified) | i | -3 | 106* | 14 | 8 | 42*
COc1cc(NC(=S)NCCC(c2ccccc2)c2ccccc2)cc(OC)c1 | i | 1 | 10 | -3 | 6 | -8
O=c1[nH]nc(SCc2nnc(-c3ccc([N+](=O)[O-])cc3)o2)n1C1CCCCC1 | i | 0 | 6 | 44* | 0 | 1
O=C(O)CCCC(=O)N1CCN(C(c2ccccc2)c2ccccc2)CC1 | i | -1 | 6 | 16 | 7 | 52*
SMILES | Rce1 inhib | CTSL1 counter | FXIIa inh | thrombin 1536 | FXIa inh 1536 | hK5 inh
Cc1ccc(N2C(=O)C(Cl)=C(N3CCN(C)CC3)C2=O)c(C)c1 | i | 27* | 2 | -3 | -8 | 0
CN(C)c1ccc(NC(=O)C2C3C=CC(C3)C2C(=O)O)cc1 (stereo unspecified) | i | · | · | · | · | ·
CCN(CC)S(=O)(=O)c1ccc(Cl)c(C(=O)Nc2nncs2)c1 | i | 3 | -5 | -1 | 7 | -11
CCOC(=O)N1CCN(C(=O)CSc2nnc(CNC(=O)c3c(F)cccc3Cl)o2)CC1 | i | -1 | 22 | 13 | -1 | 42*
Cn1nccc1C(=O)Nc1nnc(C2CC2)s1 | i | -1 | · | · | · | ·
CCOC(=O)CSc1nnc(CNC(=O)c2ccc(S(=O)(=O)N3CCCC3)cc2)n1C | i | -6 | 4 | 48* | 3 | 48*
CC1CCCCC12NC(=O)N(CC(=O)Nc1ccc(N3CCOCC3)cc1)C2=O (stereo unspecified) | i | 0 | 3 | 16 | 0 | 15
CCN=C1SCC(=O)N1c1ccc(OC)cc1 | i | -3 | 11 | 14 | 7 | 44*
CN(c1ccccc1C(=O)N1CCCC1)S(C)(=O)=O | i | 1 | -2 | -5 | -3 | 3
O=C(O)c1ccc(S(=O)(=O)/N=C2\C=C(Nc3ccccc3F)C(=O)c3ccccc32)cc1 | i | 80* | · | · | · | ·
Cc1ccc(C)c(SCC(=O)OCC(=O)Nc2ccc(S(=O)(=O)N3CCOCC3)cc2)c1 | i | -14 | 10 | 50* | 5 | -4
COC(=O)CCCCCCCCC(O)CN(C)C (stereo unspecified) | i | 8 | 7 | 1 | 3 | 2
N#C/C(=C\c1cccnc1)c1nc2ccccc2[nH]1 | i | 0 | 32 | 11 | 63* | 39
O=C(Cn1ncc2c(=O)oc3ccccc3c21)N(Cc1ccco1)C1CCCCC1 | i | 44* | 8 | 0 | 4 | -5
Cc1csc(SC(C)C(=O)NCc2ccc3c(c2)OCO3)n1 (stereo unspecified) | i | -2 | 6 | -13 | 1 | 3
N#Cc1nc(N2CCCC2)nc(N2CCCC2)n1 | i | 56* | 24 | -2 | 18 | -1
CCN(c1ccccc1)c1cc2ccccc2c(=O)[nH]1 | i | 51* | · | · | · | ·
CC(=O)c1ccc(NC(=S)Nc2cccc3cnccc23)cc1 | i | 1 | 11 | 19 | 65* | 13
O=C(COc1ccccc1[N+](=O)[O-])N(Cc1ccccc1)c1ccccn1 | i | 3 | 7 | -6 | -3 | -1
COCCN(C(=O)COC(=O)c1ccc(C=O)cc1)c1c(N)n(Cc2ccccc2)c(=O)[nH]c1=O | i | -14 | · | · | · | ·
COc1ccc(/C=C/c2nc3ccccc3n2C)cc1 | + | 1 | 7 | 2 | -2 | 7
O=C(/C=C/c1ccccc1Cl)NC1CCCCC1 | i | 1 | · | · | · | ·
CCCCn1c(N)c(N(CCC(C)C)C(=O)C2CC(=O)N(c3ccccc3OCC)C2)c(=O)[nH]c1=O (stereo unspecified) | i | -3 | · | · | · | ·
CC(C)C[C@H](NC(=O)OC(C)(C)C)C(=O)N[C@@H](CO)[C@H](O)[C@@H]1C[C@@H]1C(=O)NC1CCCCC1 | i | 33* | · | · | · | ·
CCn1c(SCC(=O)N(C)CC(=O)Nc2ccc(F)c(F)c2F)nnc1-c1ccco1 | i | -2 | · | · | · | ·
CSc1ccc(C(=O)/C=C/c2ccc(N)cc2)cc1 | i | 0 | 6 | 22 | 17 | 69*
N#Cc1nc(-c2ccccc2F)oc1NCc1ccccc1 | i | 4 | 15 | 14 | 16 | 42*
CCOC(=O)c1c(NC(=O)CCl)sc(CN(C)C)c1-c1ccccc1 | i | 22* | 8 | 0 | -5 | -5
COc1ccc(CC(=O)Nc2cc(C)ccn2)cc1OC | i | 6 | · | · | · | ·
